ChEMBL document CHEMBL1126176, “Synthetic modification of a novel microbial ionophore: exploration of anticoccidial structure-activity relationships” (J Med Chem, 1992)

How the values were obtained:
Gallus gallus [1] = species: Gallus gallus; test: Minimum concentration of the compound(ppm) in feed which provides control of Eimeria tenella lesions equivalent to noninfected, nonmedicated birds; type: functional
Outline: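 Drug is given continuously in feed to E. tenella-infected birds from 1 day before infection. Birds are killed 6 days after infection and lesions are scored. The value is the lowest feed level (ppm) giving lesion control equal to noninfected, nonmedicated birds.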

Gallus gallus [2] = species: Gallus gallus; test: In vitro concentration of compound to inhibit growth of Eimeria tenella by 50% […]; type: functional, organism-based
Outline: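 E. tenella grown in vitro with drug. Growth is compared with nonmedicated controls. The value is the drug concentration (ppm) that inhibits growth by 50%.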

CO[C@@H]1[C@@H](O[C@H]2CC[C@H](OC)[C@@H](C)O2)[C@H](C)[C@](CC(=O)[O-])(OC)O[C@H]1[C@H](C)[C@H]1O[C@@]2(CC[C@@](C)([C@H]3CC[C@@](C)([C@@H]4O[C@@H]([C@H]5O[C@](C)(O)[C@H](C)C[C@@H]5C)C[C@@H]4O[C@H]4CC[C@H](OC)[C@@H](C)O4)O3)O2)C[C@H](O)[C@H]1C.[Na+]
MEC (Gallus gallus [1]): 120 p.p.m.

CO[C@@H]1[C@@H](O[C@H]2CC[C@H](OC)[C@@H](C)O2)[C@H](C)[C@@](O)(CC(=O)[O-])O[C@H]1[C@H](C)[C@H]1O[C@@]2(CC[C@@](C)([C@H]3CC[C@@](C)([C@@H]4O[C@@H]([C@@H](O)[C@@H](C)C[C@@H](C)C(C)(C)O)C[C@@H]4O[C@H]4CC[C@H](OC)[C@@H](C)O4)O3)O2)C[C@H](O)[C@H]1C.[Na+]
IC50 (Gallus gallus [2]): 0.03 p.p.m. | MEC (Gallus gallus [1]): >120 p.p.m.

CO[C@@H]1[C@@H](O[C@H]2CC[C@H](OC)[C@@H](C)O2)[C@H](C)[C@@](O)(CC(=O)[O-])O[C@H]1[C@H](C)[C@H]1O[C@@]2(CC[C@@](C)([C@H]3CC[C@@](C)([C@@H]4O[C@@H]([C@H]5O[C@](C)(O)[C@H](C)C[C@@H]5C)C[C@@H]4O[C@H]4CC[C@H](OC)[C@@H](C)O4)O3)O2)C[C@H](O)[C@H]1C.[Na+] [IONOPHORE]
IC50 (Gallus gallus [2]): 0.03 p.p.m. | MEC (Gallus gallus [1]): 15 p.p.m.

C#CCC(C(=O)[O-])[C@@]1(O)O[C@@H]([C@H](C)[C@H]2O[C@@]3(CC[C@@](C)([C@H]4CC[C@@](C)([C@@H]5O[C@@H]([C@H]6O[C@](C)(O)[C@H](C)C[C@@H]6C)C[C@@H]5O[C@H]5CC[C@H](OC)[C@@H](C)O5)O4)O3)C[C@H](O)[C@H]2C)[C@H](OC)[C@@H](O[C@H]2CC[C@H](OC)[C@@H](C)O2)[C@@H]1C.[Na+] (stereo in doubt; 2e)
MEC (Gallus gallus [1]): >60 p.p.m.

C#CCC(C(=O)[O-])[C@@]1(O)O[C@@H]([C@H](C)[C@H]2O[C@@]3(CC[C@@](C)([C@H]4CC[C@@](C)([C@@H]5O[C@@H]([C@H]6O[C@](C)(O)[C@H](C)C[C@@H]6C)C[C@@H]5O[C@H]5CC[C@H](OC)[C@@H](C)O5)O4)O3)C[C@H](O)[C@H]2C)[C@H](OC)[C@@H](O[C@H]2CC[C@H](OC)[C@@H](C)O2)[C@@H]1C.[Na+] (stereo in doubt; 2f)
IC50 (Gallus gallus [2]): 0.01 p.p.m. | MEC (Gallus gallus [1]): 60 p.p.m.

CO[C@@H]1[C@@H](O[C@H]2CC[C@H](OC)[C@@H](C)O2)[C@H](C)[C@@](O)(CC(=O)[O-])O[C@H]1[C@H](C)[C@H]1O[C@@]2(CC[C@@](C)([C@H]3CC[C@@](C)([C@@H]4O[C@@H]([C@@H](O)[C@@H](C)C[C@@H](C)[C@@H](C)O)C[C@@H]4O[C@H]4CC[C@H](OC)[C@@H](C)O4)O3)O2)C[C@H](O)[C@H]1C.[Na+]
IC50 (Gallus gallus [2]): 0.05 p.p.m. | MEC (Gallus gallus [1]): 80 p.p.m.

CCCC(C(=O)[O-])[C@@]1(O)O[C@@H]([C@H](C)[C@H]2O[C@@]3(CC[C@@](C)([C@H]4CC[C@@](C)([C@@H]5O[C@@H]([C@H]6O[C@](C)(O)[C@H](C)C[C@@H]6C)C[C@@H]5O[C@H]5CC[C@H](OC)[C@@H](C)O5)O4)O3)C[C@H](O)[C@H]2C)[C@H](OC)[C@@H](O[C@H]2CC[C@H](OC)[C@@H](C)O2)[C@@H]1C.[Na+] (stereo partly drawn)
IC50 (Gallus gallus [2]): 0.01 p.p.m. | MEC (Gallus gallus [1]): 60 p.p.m.

CO[C@@H]1[C@@H](O[C@H]2CC[C@H](OC)[C@@H](C)O2)[C@H](C)[C@@](O)(C(C)C(=O)[O-])O[C@H]1[C@H](C)[C@H]1O[C@@]2(CC[C@@](C)([C@H]3CC[C@@](C)([C@@H]4O[C@@H]([C@H]5O[C@](C)(O)[C@H](C)C[C@@H]5C)C[C@@H]4O[C@H]4CC[C@H](OC)[C@@H](C)O4)O3)O2)C[C@H](O)[C@H]1C.[Na+] (stereo partly drawn)
IC50 (Gallus gallus [2]): 0.03 p.p.m. | MEC (Gallus gallus [1]): 7.5 p.p.m.

CO[C@@H]1[C@@H](O[C@H]2CC[C@H](OC)[C@@H](C)O2)[C@H](C)[C@@](O)(CC(=O)[O-])O[C@H]1[C@H](C)[C@H]1O[C@@]2(CC[C@@](C)([C@H]3CC[C@@](C)([C@@H]4O[C@@H]([C@H]5O[C@](C)(OC)[C@H](C)C[C@@H]5C)C[C@@H]4O[C@H]4CC[C@H](OC)[C@@H](C)O4)O3)O2)C[C@H](O)[C@H]1C.[Na+]
IC50 (Gallus gallus [2]): 0.02 p.p.m. | MEC (Gallus gallus [1]): 50 p.p.m.

C=CCC(C(=O)[O-])[C@@]1(O)O[C@@H]([C@H](C)[C@H]2O[C@@]3(CC[C@@](C)([C@H]4CC[C@@](C)([C@@H]5O[C@@H]([C@H]6O[C@](C)(O)[C@H](C)C[C@@H]6C)C[C@@H]5O[C@H]5CC[C@H](OC)[C@@H](C)O5)O4)O3)C[C@H](O)[C@H]2C)[C@H](OC)[C@@H](O[C@H]2CC[C@H](OC)[C@@H](C)O2)[C@@H]1C.[Na+] (stereo partly drawn)
IC50 (Gallus gallus [2]): 0.01 p.p.m. | MEC (Gallus gallus [1]): 60 p.p.m.

CO[C@@H]1[C@@H](O)[C@H](C)[C@@](O)(CC(=O)[O-])O[C@H]1[C@H](C)[C@H]1O[C@@]2(CC[C@@](C)([C@H]3CC[C@@](C)([C@@H]4O[C@@H]([C@H]5O[C@](C)(O)[C@H](C)C[C@@H]5C)C[C@@H]4O[C@H]4CC[C@H](OC)[C@@H](C)O4)O3)O2)C[C@H](O)[C@H]1C.[Na+] [SEMDURAMICIN SODIUM]
IC50 (Gallus gallus [2]): 0.03 p.p.m. | MEC (Gallus gallus [1]): 25 p.p.m.

CCC(C(=O)[O-])[C@@]1(O)O[C@@H]([C@H](C)[C@H]2O[C@@]3(CC[C@@](C)([C@H]4CC[C@@](C)([C@@H]5O[C@@H]([C@H]6O[C@](C)(O)[C@H](C)C[C@@H]6C)C[C@@H]5O[C@H]5CC[C@H](OC)[C@@H](C)O5)O4)O3)C[C@H](O)[C@H]2C)[C@H](OC)[C@@H](O[C@H]2CC[C@H](OC)[C@@H](C)O2)[C@@H]1C.[Na+] (stereo partly drawn)
MEC (Gallus gallus [1]): 30 p.p.m.

CO[C@@H]1[C@@H](O)[C@H](C)[C@@](O)(CC(=O)[O-])O[C@H]1[C@H](C)[C@H]1O[C@@]2(CC[C@@](C)([C@H]3CC[C@@](C)([C@@H]4O[C@@H]([C@H]5O[C@](C)(O)[C@H](C)C[C@@H]5C)C[C@@H]4O)O3)O2)C[C@H](O)[C@H]1C.[Na+]
IC50 (Gallus gallus [2]): > 1 p.p.m. | MEC (Gallus gallus [1]): >50 p.p.m.
